According to ChEMBL document CHEMBL1145811, “Synthesis and antibacterial activity of a novel series of acylides: 3-O-(3-pyridyl)acetylerythromycin A derivatives” (J Med Chem, 2003):
Converted amounts (≈) assume the structure as drawn.

How the values were obtained:
Assay type in all cases: functional
Staphylococcus aureus [1] = assay: In vitro minimum inhibitory concentration for antibacterial activity against erythromycin-susceptible strain Staphylococcus aureus […]
How it was run: (§1)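 MIC by agar dilution following the Japan Society of Chemotherapy standard method for aerobic bacteria. S. aureus 209P-JC and S. pneumoniae IID553 are erythromycin-susceptible strains.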

Streptococcus pneumoniae [2] = assay: In vitro minimum inhibitory concentration for antibacterial activity against erythromycin-susceptible strain Streptococcus pneumoniae IID553; how it was run: as §1
Staphylococcus aureus [3] = assay: In vitro minimum inhibitory concentration for antibacterial activity against Staphylococcus aureus B1 (inducibly MLSb-resistant strain encoded by the erm(C) gene)
How it was run: (§2)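 Agar dilution MIC determined by the Japan Society of Chemotherapy standard method for aerobic bacteria.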

Haemophilus influenzae [4] = assay: In vitro minimum inhibitory concentration for antibacterial activity against Haemophilus influenzae ATCC 43095 (ampicillin-susceptible strain that does not produce beta-lactamase); how it was run: as §2
Staphylococcus aureus [5] = assay: In vitro minimum inhibitory concentration for antibacterial activity against Staphylococcus aureus SR138 (constitutively MLSb-resistant strain encoded by the erm(A) gene); how it was run: as §2
Haemophilus influenzae [6] = assay: In vitro minimum inhibitory concentration for antibacterial activity against Haemophilus influenzae ATCC 33533 (ampicillin-resistant strain that produces beta-lactamase); how it was run: as §2
Streptococcus pneumoniae [7] = assay: In vitro minimum inhibitory concentration for antibacterial activity against Streptococcus pneumoniae 211 (MLSb-resistant strain encoded by the erm(B) gene); how it was run: as §2
Streptococcus pneumoniae [8] = assay: In vitro minimum inhibitory concentration for antibacterial activity against Streptococcus pneumoniae 210 (efflux-resistant strain encoded by the mef(A) gene); how it was run: as §2

Row | Compound | MIC (Staphylococcus aureus [1]) [µg/mL] | MIC (Streptococcus pneumoniae [2]) [µg/mL] | MIC (Staphylococcus aureus [3]) [µg/mL] | MIC (Haemophilus influenzae [4]) [µg/mL] | MIC (Staphylococcus aureus [5]) [µg/mL] | MIC (Haemophilus influenzae [6]) [µg/mL] | MIC (Streptococcus pneumoniae [7]) [µg/mL] | MIC (Streptococcus pneumoniae [8]) [µg/mL]
1 | CC[C@H]1OC(=O)[C@H](C)[C@@H](OC(=O)Cc2ccccn2)[C@H](C)[C@@H](OC2O[C@H](C)C[C@H](N(C)C)[C@H]2O)[C@@](C)(OC)C[C@@H](C)C(=O)[C@H](C)[C@@H](O)[C@]1(C)O (some centres undefined) | 1.56 (≈ 2.2 µM) | 0.39 (≈ 0.55 µM) | 1.56 (≈ 2.2 µM) | 50 (≈ 70.5 µM) | > 100 | 25 (≈ 35.3 µM) | > 100 | 0.39 (≈ 0.55 µM)
2 | CC[C@H]1OC(=O)[C@H](C)[C@@H](OC(=O)Cc2ccncc2)[C@H](C)[C@@H](OC2O[C@H](C)C[C@H](N(C)C)[C@H]2O)[C@@](C)(OC)C[C@@H](C)C(=O)[C@H](C)[C@@H](O)[C@]1(C)O (some centres undefined) | 0.78 (≈ 1.1 µM) | 0.39 (≈ 0.55 µM) | 1.56 (≈ 2.2 µM) | 50 (≈ 70.5 µM) | > 100 | 50 (≈ 70.5 µM) | > 100 | 0.39 (≈ 0.55 µM)
3 | CC[C@H]1OC(=O)[C@H](C)[C@@H](OC(=O)Cc2cccnc2)[C@H](C)[C@@H](OC2O[C@H](C)C[C@H](N(C)C)[C@H]2O)[C@@](C)(O)C[C@@H](C)[C@H](O)[C@H](C)[C@@H](O)[C@]1(C)O (some centres undefined) | 3.13 (≈ 4.49 µM) | 0.78 (≈ 1.12 µM) | 6.25 (≈ 8.97 µM) | 12.5 (≈ 17.9 µM) | > 100 | 12.5 (≈ 17.9 µM) | > 100 | 0.78 (≈ 1.12 µM)
4 | CC[C@H]1OC(=O)[C@H](C)[C@@H](OC(=O)Cc2ccccn2)[C@H](C)[C@@H](OC2O[C@H](C)C[C@H](N(C)C)[C@H]2O)[C@@]2(C)C[C@@H](C)[C@H](OC(=O)O2)[C@H](C)[C@H]2OC(=O)O[C@@]21C (some centres undefined) | 0.2 (≈ 0.267 µM) | 0.05 (≈ 0.0668 µM) | 0.78 (≈ 1.04 µM) | 6.25 (≈ 8.35 µM) | > 100 | 6.25 (≈ 8.35 µM) | 100 (≈ 134 µM) | 0.2 (≈ 0.267 µM)
5 | CC[C@H]1OC(=O)[C@H](C)[C@@H](O)[C@H](C)[C@@H](OC2O[C@H](C)C[C@H](N(C)C)[C@H]2O)[C@@]2(C)C[C@@H](C)[C@H](OC(=O)O2)[C@H](C)[C@H]2OC(=O)O[C@@]21C (some centres undefined) | 12.5 (≈ 19.8 µM) | 0.78 (≈ 1.24 µM) | > 100 | 50 (≈ 79.4 µM) | > 100 | 100 (≈ 159 µM) | > 100 | 1.56 (≈ 2.48 µM)
6 | CC[C@H]1OC(=O)[C@H](C)[C@@H](OC(=O)Cc2cccnc2)[C@H](C)[C@@H](OC2O[C@H](C)C[C@H](N(C)C)[C@H]2O)[C@@](C)(O)C[C@@H](C)/C(=N\O)[C@H](C)[C@@H](O)[C@]1(C)O (some centres undefined) | 1.56 (≈ 2.2 µM) | 0.39 (≈ 0.549 µM) | 1.56 (≈ 2.2 µM) | 12.5 (≈ 17.6 µM) | > 100 | 12.5 (≈ 17.6 µM) | > 100 | 0.78 (≈ 1.1 µM)
7 | CC[C@H]1OC(=O)[C@H](C)[C@@H](OC(=O)Cc2ccc(OC)cc2)[C@H](C)[C@@H](OC2O[C@H](C)C[C@H](N(C)C)[C@H]2O)[C@@](C)(OC)C[C@@H](C)C(=O)[C@H](C)[C@@H](O)[C@]1(C)O (some centres undefined) | 1.56 (≈ 2.11 µM) | 0.78 (≈ 1.06 µM) | 12.5 (≈ 16.9 µM) | 100 (≈ 136 µM) | > 100 | 50 (≈ 67.8 µM) | > 100 | 0.78 (≈ 1.06 µM)
8 | CC[C@H]1OC(=O)[C@H](C)[C@@H](OC(=O)Cc2ccccc2OC)[C@H](C)[C@@H](OC2O[C@H](C)C[C@H](N(C)C)[C@H]2O)[C@@](C)(OC)C[C@@H](C)C(=O)[C@H](C)[C@@H](O)[C@]1(C)O (some centres undefined) | 3.13 (≈ 4.24 µM) | 1.56 (≈ 2.11 µM) | 12.5 (≈ 16.9 µM) | > 100 | > 100 | 100 (≈ 136 µM) | > 100 | 1.56 (≈ 2.11 µM)
9 | CC[C@H]1OC(=O)[C@H](C)[C@@H](OC(=O)Cc2ccncc2)[C@H](C)[C@@H](OC2O[C@H](C)C[C@H](N(C)C)[C@H]2O)[C@@]2(C)C[C@@H](C)[C@H](OC(=O)O2)[C@H](C)[C@H]2OC(=O)O[C@@]21C (some centres undefined) | 0.2 (≈ 0.267 µM) | 0.05 (≈ 0.0668 µM) | 0.39 (≈ 0.521 µM) | 12.5 (≈ 16.7 µM) | > 100 | 6.25 (≈ 8.35 µM) | > 100 | 0.2 (≈ 0.267 µM)
10 | CC[C@H]1OC(=O)[C@H](C)[C@@H](OC(=O)Cc2cccnc2)[C@H](C)[C@@H](OC2O[C@H](C)C[C@H](N(C)C)[C@H]2O)[C@@](C)(O)C[C@@H](C)CN(C)[C@H](C)[C@@H](O)[C@]1(C)O (some centres undefined) | 3.13 (≈ 4.41 µM) | 0.78 (≈ 1.1 µM) | 6.25 (≈ 8.8 µM) | 1.56 (≈ 2.2 µM) | > 100 | 1.56 (≈ 2.2 µM) | > 100 | 0.78 (≈ 1.1 µM)
11 | CC[C@H]1OC(=O)[C@H](C)[C@@H](OC(=O)Cc2cccnc2)[C@H](C)[C@@H](OC2O[C@H](C)C[C@H](N(C)C)[C@H]2O)[C@@](C)(O)C[C@@H](C)C(=O)[C@H](C)[C@@H](O)[C@]1(C)O (some centres undefined) | 1.56 (≈ 2.25 µM) | 0.2 (≈ 0.288 µM) | 6.25 (≈ 8.99 µM) | 12.5 (≈ 18 µM) | > 100 | 12.5 (≈ 18 µM) | > 100 | 0.78 (≈ 1.12 µM)
12 | CC[C@H]1OC(=O)[C@H](C)[C@@H](OC(=O)Cc2ccccc2[N+](=O)[O-])[C@H](C)[C@@H](OC2O[C@H](C)C[C@H](N(C)C)[C@H]2O)[C@@](C)(OC)C[C@@H](C)C(=O)[C@H](C)[C@@H](O)[C@]1(C)O (some centres undefined) | 0.39 (≈ 0.518 µM) | 0.2 (≈ 0.266 µM) | 0.78 (≈ 1.04 µM) | 50 (≈ 66.4 µM) | > 100 | 50 (≈ 66.4 µM) | > 100 | 0.2 (≈ 0.266 µM)
13 | CC[C@H]1OC(=O)[C@H](C)[C@@H](OC(=O)Cc2cccc(OC)c2)[C@H](C)[C@@H](OC2O[C@H](C)C[C@H](N(C)C)[C@H]2O)[C@@](C)(OC)C[C@@H](C)C(=O)[C@H](C)[C@@H](O)[C@]1(C)O (some centres undefined) | 1.56 (≈ 2.11 µM) | 0.39 (≈ 0.529 µM) | 3.13 (≈ 4.24 µM) | 50 (≈ 67.8 µM) | > 100 | 25 (≈ 33.9 µM) | > 100 | 0.39 (≈ 0.529 µM)
14 | CC[C@H]1OC(=O)[C@H](C)[C@@H](OC(=O)Cc2cccnc2)[C@H](C)[C@@H](OC2O[C@H](C)C[C@H](N(C)C)[C@H]2O)[C@@](C)(OC)C[C@@H](C)/C(=N\O)[C@H](C)[C@@H](O)[C@]1(C)O (some centres undefined) | 0.78 (≈ 1.08 µM) | 0.2 (≈ 0.276 µM) | 1.56 (≈ 2.15 µM) | 12.5 (≈ 17.3 µM) | > 100 | 12.5 (≈ 17.3 µM) | > 100 | 0.39 (≈ 0.539 µM)
15 | CC[C@H]1OC(=O)[C@H](C)[C@@H](OC2C[C@@](C)(OC)[C@@H](O)[C@H](C)O2)[C@H](C)[C@@H](OC2O[C@H](C)C[C@H](N(C)C)[C@H]2O)[C@@]2(C)C[C@@H](C)[C@H](OC(=O)O2)[C@H](C)[C@H]2OC(=O)O[C@@]21C (some centres undefined) | 0.1 (≈ 0.127 µM) | 0.1 (≈ 0.127 µM) | > 100 | 1.56 (≈ 1.98 µM) | > 100 | 1.56 (≈ 1.98 µM) | > 100 | 0.39 (≈ 0.495 µM)
16 | CC[C@H]1OC(=O)[C@H](C)[C@@H](OC(=O)Cc2cccnc2)[C@H](C)[C@@H](OC2O[C@H](C)C[C@H](N(C)C)[C@H]2O)[C@@](C)(O)C[C@@H](C)[C@H](O)[C@H](C)[C@H]2OC(=O)O[C@@]21C (some centres undefined) | 0.78 (≈ 1.08 µM) | 0.1 (≈ 0.138 µM) | 0.78 (≈ 1.08 µM) | 3.13 (≈ 4.33 µM) | > 100 | 6.25 (≈ 8.65 µM) | > 100 | 0.2 (≈ 0.277 µM)
17 | CC[C@H]1OC(=O)[C@H](C)[C@@H](OC(=O)CCc2cccc(OC)c2)[C@H](C)[C@@H](OC2O[C@H](C)C[C@H](N(C)C)[C@H]2O)[C@@](C)(OC)C[C@@H](C)C(=O)[C@H](C)[C@@H](O)[C@]1(C)O (some centres undefined) | 3.13 (≈ 4.16 µM) | 0.78 (≈ 1.04 µM) | 3.13 (≈ 4.16 µM) | 100 (≈ 133 µM) | > 100 | 100 (≈ 133 µM) | > 100 | 0.78 (≈ 1.04 µM)
18 | CC[C@H]1OC(=O)[C@H](C)[C@@H](OC(=O)Cc2cccnc2)[C@H](C)[C@@H](OC2O[C@H](C)C[C@H](N(C)C)[C@H]2O)[C@@](C)(O)C[C@@H](C)[C@@H]2OC(=O)O[C@H]([C@H]2C)[C@]1(C)O (some centres undefined) | 0.78 (≈ 1.08 µM) | 0.1 (≈ 0.138 µM) | 1.56 (≈ 2.16 µM) | 12.5 (≈ 17.3 µM) | > 100 | 6.25 (≈ 8.65 µM) | > 100 | 0.39 (≈ 0.54 µM)
